Reference: ChEMBL document CHEMBL3120077, “Synthesis, structure-activity relationship of iodinated-4-aryloxymethyl-coumarins as potential anti-cancer and anti-mycobacterial agents” (Eur J Med Chem, 2014)
In brackets after ≈: the same amount, converted by molar mass.

Assays:
Type in all cases: functional
[1] = test system: Mycobacterium tuberculosis; assay: Antimicrobial activity against Mycobacterium tuberculosis
Procedure, shortened: (§1)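 M. tuberculosis H37Rv was tested in Middlebrook 7H9 broth in a microplate Alamar Blue assay. Compounds were serially diluted on the plate to final concentrations of 100–0.2 µg/mL. Sealed plates were incubated at 37 °C for 5 days. A fresh 1:1 mix of Alamar Blue and 10% Tween 80 was then added, followed by 24 h more incubation. Blue wells were scored as no growth, pink as growth.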

[2] = Cytotoxicity against human MDA-MB cells after 24 hrs by MTT assay
Procedure, shortened: (§2)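 Cells seeded at 2×10^4/well, incubated overnight, then exposed 24 h to test concentrations. MTT (5 mg/mL stock) added, 3 h at 37 °C; formazan dissolved in DMSO, absorbance 570 nm. Percent viability inhibition relative to untreated control; IC50 from linear regression of the dose-response line.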

A549 = assay: Cytotoxicity against human A549 cells after 24 hrs by MTT assay; procedure, shortened: as §2
Mycolicibacterium phlei = assay: Antimicrobial activity against Mycobacterium phlei after 5 days by microplate Alamar Blue assay; settings: 120 h
Procedure, shortened: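 Microplate Alamar Blue assay (MABA) in Middlebrook 7H9 broth, compounds serially diluted on plate to final 100–0.2 µg/mL. Plates sealed and incubated 37 °C for 5 days, then 1:1 Alamar Blue/10% Tween 80 added and incubated 24 h more. Blue scored as no growth, pink as growth.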

[3] = test system: Mycobacterium tuberculosis; assay: Antimicrobial activity against Mycobacterium tuberculosis H37Rv after 5 days by microplate Alamar Blue assay; settings: 120 h; procedure, shortened: as §1
[4] = test system: Mycobacterium tuberculosis; assay: Antimicrobial activity against Mycobacterium tuberculosis ATCC 27294 by microplate Alamar Blue assay; procedure, shortened: as §1

SMILES: Cc1cc(=O)oc2cc(OCc3cn(Cc4cc(=O)oc5ccc6ccccc6c45)nn3)ccc12
- MIC [1]: 6.25 µg/mL (≈ 13.4 µM)

SMILES: Cc1cc(=O)oc2cc(OCc3cn(Cc4cc(=O)oc5cc(Cl)ccc45)nn3)ccc12
- MIC [1]: 6.25 µg/mL (≈ 13.9 µM)

SMILES: O=c1cc(COc2cccc(I)c2)c2cc(Br)ccc2o1
- MIC [2]: 6.25 µg/mL (≈ 13.7 µM)
- MIC (A549): 6.25 µg/mL (≈ 13.7 µM)
- MIC (Mycolicibacterium phlei): 6.25 µg/mL (≈ 13.7 µM)
- MIC [3]: 12.5 µg/mL (≈ 27.3 µM)

SMILES: Cc1ccc2oc(=O)cc(COc3ccc(I)cc3)c2c1
- MIC [2]: 12.5 µg/mL (≈ 31.9 µM)
- MIC (A549): 12.5 µg/mL (≈ 31.9 µM)
- MIC (Mycolicibacterium phlei): 12.5 µg/mL (≈ 31.9 µM)
- MIC [3]: 12.5 µg/mL (≈ 31.9 µM)

SMILES: Cc1ccc2c(COc3ccc(I)cc3)cc(=O)oc2c1
- MIC [2]: 12.5 µg/mL (≈ 31.9 µM)
- MIC (A549): 12.5 µg/mL (≈ 31.9 µM)
- MIC (Mycolicibacterium phlei): 12.5 µg/mL (≈ 31.9 µM)
- MIC [3]: 25 µg/mL (≈ 63.7 µM)

SMILES: Cc1ccc2c(COc3ccc(I)cc3)cc(=O)oc2c1C
- MIC [2]: 12.5 µg/mL (≈ 30.8 µM)
- MIC (A549): 12.5 µg/mL (≈ 30.8 µM)
- MIC (Mycolicibacterium phlei): 12.5 µg/mL (≈ 30.8 µM)
- MIC [3]: 12.5 µg/mL (≈ 30.8 µM)

SMILES: COc1ccc2oc(=O)cc(COc3ccc(I)cc3)c2c1
- MIC [2]: 25 µg/mL (≈ 61.2 µM)
- MIC (A549): 6.25 µg/mL (≈ 15.3 µM)
- MIC (Mycolicibacterium phlei): 12.5 µg/mL (≈ 30.6 µM)
- MIC [3]: 25 µg/mL (≈ 61.2 µM)

SMILES: COc1ccc2c(COc3ccc(I)cc3)cc(=O)oc2c1
- MIC [2]: 25 µg/mL (≈ 61.2 µM)
- MIC (A549): 6.25 µg/mL (≈ 15.3 µM)
- MIC (Mycolicibacterium phlei): 12.5 µg/mL (≈ 30.6 µM)
- MIC [3]: 25 µg/mL (≈ 61.2 µM)

SMILES: O=c1cc(COc2ccc(I)cc2)c2c(ccc3ccccc32)o1
- MIC [2]: 25 µg/mL (≈ 58.4 µM)
- MIC (A549): 6.25 µg/mL (≈ 14.6 µM)
- MIC (Mycolicibacterium phlei): 25 µg/mL (≈ 58.4 µM)
- MIC [3]: 25 µg/mL (≈ 58.4 µM)

SMILES: O=c1cc(COc2ccc(I)cc2)c2ccc3ccccc3c2o1
- MIC [2]: 25 µg/mL (≈ 58.4 µM)
- MIC (A549): 6.25 µg/mL (≈ 14.6 µM)
- MIC (Mycolicibacterium phlei): 25 µg/mL (≈ 58.4 µM)
- MIC [3]: 25 µg/mL (≈ 58.4 µM)

SMILES: O=c1cc(COc2ccc(I)cc2)c2cc(Cl)ccc2o1
- MIC [2]: 1.56 µg/mL (≈ 3.78 µM)
- MIC (A549): 3.12 µg/mL (≈ 7.57 µM)
- MIC (Mycolicibacterium phlei): 3.12 µg/mL (≈ 7.57 µM)
- MIC [3]: 1.56 µg/mL (≈ 3.78 µM)

SMILES: O=c1cc(COc2ccc(I)cc2)c2ccc(Cl)cc2o1
- MIC [2]: 1.56 µg/mL (≈ 3.78 µM)
- MIC (A549): 3.12 µg/mL (≈ 7.57 µM)
- MIC (Mycolicibacterium phlei): 3.12 µg/mL (≈ 7.57 µM)
- MIC [3]: 1.56 µg/mL (≈ 3.78 µM)

SMILES: O=c1cc(COc2ccc(I)cc2)c2cc(Br)ccc2o1
- MIC [2]: 3.12 µg/mL (≈ 6.84 µM)
- MIC (A549): 3.12 µg/mL (≈ 6.84 µM)
- MIC (Mycolicibacterium phlei): 6.25 µg/mL (≈ 13.7 µM)
- MIC [3]: 6.25 µg/mL (≈ 13.7 µM)

SMILES: O=C(N/N=C/c1cccc(O)c1)c1cc2ccccc2oc1=O
- MIC [1]: 50 µg/mL (≈ 162 µM)

SMILES: Cc1cc(=O)oc2cc(OCc3cn(Cc4cc(=O)oc5ccc(Cl)cc45)nn3)ccc12
- MIC [1]: 6.25 µg/mL (≈ 13.9 µM)

SMILES: Cc1ccc2oc(=O)cc(COc3ccccc3I)c2c1
- MIC [2]: 12.5 µg/mL (≈ 31.9 µM)
- MIC (A549): 50 µg/mL (≈ 127 µM)
- MIC (Mycolicibacterium phlei): > 100 µg/mL
- MIC [3]: 12.5 µg/mL (≈ 31.9 µM)

SMILES: Cc1ccc2c(COc3ccccc3I)cc(=O)oc2c1
- MIC [2]: 12.5 µg/mL (≈ 31.9 µM)
- MIC (A549): 50 µg/mL (≈ 127 µM)
- MIC (Mycolicibacterium phlei): > 100 µg/mL
- MIC [3]: 12.5 µg/mL (≈ 31.9 µM)

SMILES: Cc1ccc2c(COc3ccccc3I)cc(=O)oc2c1C
- MIC [2]: 25 µg/mL (≈ 61.5 µM)
- MIC (A549): 50 µg/mL (≈ 123 µM)
- MIC (Mycolicibacterium phlei): 50 µg/mL (≈ 123 µM)
- MIC [3]: 25 µg/mL (≈ 61.5 µM)

SMILES: COc1ccc2oc(=O)cc(COc3ccccc3I)c2c1
- MIC [2]: 25 µg/mL (≈ 61.2 µM)
- MIC (A549): 25 µg/mL (≈ 61.2 µM)
- MIC (Mycolicibacterium phlei): 50 µg/mL (≈ 122 µM)
- MIC [3]: 12.5 µg/mL (≈ 30.6 µM)

SMILES: COc1ccc2c(COc3ccccc3I)cc(=O)oc2c1
- MIC [2]: 25 µg/mL (≈ 61.2 µM)
- MIC (A549): 25 µg/mL (≈ 61.2 µM)
- MIC (Mycolicibacterium phlei): 50 µg/mL (≈ 122 µM)
- MIC [3]: 12.5 µg/mL (≈ 30.6 µM)

SMILES: O=c1cc(COc2ccccc2I)c2c(ccc3ccccc32)o1
- MIC [2]: 25 µg/mL (≈ 58.4 µM)
- MIC (A549): 25 µg/mL (≈ 58.4 µM)
- MIC (Mycolicibacterium phlei): 50 µg/mL (≈ 117 µM)
- MIC [3]: 50 µg/mL (≈ 117 µM)

SMILES: O=c1cc(COc2ccccc2I)c2ccc3ccccc3c2o1
- MIC [2]: 25 µg/mL (≈ 58.4 µM)
- MIC (A549): 25 µg/mL (≈ 58.4 µM)
- MIC (Mycolicibacterium phlei): 50 µg/mL (≈ 117 µM)
- MIC [3]: 50 µg/mL (≈ 117 µM)

SMILES: O=c1cc(COc2ccccc2I)c2cc(Cl)ccc2o1
- MIC [2]: 12.5 µg/mL (≈ 30.3 µM)
- MIC (A549): 12.5 µg/mL (≈ 30.3 µM)
- MIC (Mycolicibacterium phlei): 25 µg/mL (≈ 60.6 µM)
- MIC [3]: 6.25 µg/mL (≈ 15.1 µM)

SMILES: O=c1cc(COc2ccccc2I)c2ccc(Cl)cc2o1
- MIC [2]: 12.5 µg/mL (≈ 30.3 µM)
- MIC (A549): 12.5 µg/mL (≈ 30.3 µM)
- MIC (Mycolicibacterium phlei): 25 µg/mL (≈ 60.6 µM)
- MIC [3]: 6.25 µg/mL (≈ 15.1 µM)

SMILES: O=c1cc(COc2ccccc2I)c2cc(Br)ccc2o1
- MIC [2]: 12.5 µg/mL (≈ 27.3 µM)
- MIC (A549): 12.5 µg/mL (≈ 27.3 µM)
- MIC (Mycolicibacterium phlei): 50 µg/mL (≈ 109 µM)
- MIC [3]: 6.25 µg/mL (≈ 13.7 µM)

SMILES: Cc1ccc2oc(=O)cc(COc3cccc(I)c3)c2c1
- MIC [2]: 25 µg/mL (≈ 63.7 µM)
- MIC (A549): 25 µg/mL (≈ 63.7 µM)
- MIC (Mycolicibacterium phlei): 12.5 µg/mL (≈ 31.9 µM)
- MIC [3]: 25 µg/mL (≈ 63.7 µM)

SMILES: Cc1ccc2c(COc3cccc(I)c3)cc(=O)oc2c1
- MIC [2]: 25 µg/mL (≈ 63.7 µM)
- MIC (A549): 25 µg/mL (≈ 63.7 µM)
- MIC (Mycolicibacterium phlei): 12.5 µg/mL (≈ 31.9 µM)
- MIC [3]: 25 µg/mL (≈ 63.7 µM)

SMILES: Cc1ccc2c(COc3cccc(I)c3)cc(=O)oc2c1C
- MIC [2]: 25 µg/mL (≈ 61.5 µM)
- MIC (A549): 25 µg/mL (≈ 61.5 µM)
- MIC (Mycolicibacterium phlei): 25 µg/mL (≈ 61.5 µM)
- MIC [3]: 25 µg/mL (≈ 61.5 µM)

SMILES: COc1ccc2oc(=O)cc(COc3cccc(I)c3)c2c1
- MIC [2]: 50 µg/mL (≈ 122 µM)
- MIC (A549): 12.5 µg/mL (≈ 30.6 µM)
- MIC (Mycolicibacterium phlei): 50 µg/mL (≈ 122 µM)
- MIC [3]: 25 µg/mL (≈ 61.2 µM)

SMILES: COc1ccc2c(COc3cccc(I)c3)cc(=O)oc2c1
- MIC [2]: 50 µg/mL (≈ 122 µM)
- MIC (A549): 12.5 µg/mL (≈ 30.6 µM)
- MIC (Mycolicibacterium phlei): 50 µg/mL (≈ 122 µM)
- MIC [3]: 25 µg/mL (≈ 61.2 µM)

SMILES: O=c1cc(COc2cccc(I)c2)c2c(ccc3ccccc32)o1
- MIC [2]: 50 µg/mL (≈ 117 µM)
- MIC (A549): 12.5 µg/mL (≈ 29.2 µM)
- MIC (Mycolicibacterium phlei): 25 µg/mL (≈ 58.4 µM)
- MIC [3]: 25 µg/mL (≈ 58.4 µM)

SMILES: O=c1cc(COc2cccc(I)c2)c2ccc3ccccc3c2o1
- MIC [2]: 50 µg/mL (≈ 117 µM)
- MIC (A549): 12.5 µg/mL (≈ 29.2 µM)
- MIC (Mycolicibacterium phlei): 25 µg/mL (≈ 58.4 µM)
- MIC [3]: 25 µg/mL (≈ 58.4 µM)

SMILES: O=c1cc(COc2cccc(I)c2)c2cc(Cl)ccc2o1
- MIC [2]: 6.25 µg/mL (≈ 15.1 µM)
- MIC (A549): 6.25 µg/mL (≈ 15.1 µM)
- MIC (Mycolicibacterium phlei): 6.25 µg/mL (≈ 15.1 µM)
- MIC [3]: 12.5 µg/mL (≈ 30.3 µM)

SMILES: O=c1cc(COc2cccc(I)c2)c2ccc(Cl)cc2o1
- MIC [2]: 6.25 µg/mL (≈ 15.1 µM)
- MIC (A549): 6.25 µg/mL (≈ 15.1 µM)
- MIC (Mycolicibacterium phlei): 6.25 µg/mL (≈ 15.1 µM)
- MIC [3]: 12.5 µg/mL (≈ 30.3 µM)

SMILES: O=C(Cc1cc(=O)oc2cc(O)ccc12)N/N=C/c1cccc([N+](=O)[O-])c1
- MIC [4]: 6.25 µg/mL (≈ 17 µM)

SMILES: NC(=O)c1cnccn1 [PYRAZINAMIDE]
- MIC (Mycolicibacterium phlei): 3.12 µg/mL (≈ 25.4 µM)
- MIC [3]: 3.12 µg/mL (≈ 25.4 µM)

SMILES: CN[C@@H]1[C@H](O[C@H]2[C@H](O[C@H]3[C@H](O)[C@@H](O)[C@H](N=C(N)N)[C@@H](O)[C@@H]3N=C(N)N)O[C@@H](C)[C@]2(O)C=O)O[C@@H](CO)[C@H](O)[C@H]1O [STREPTOMYCIN]
- MIC (Mycolicibacterium phlei): 6.25 µg/mL (≈ 10.7 µM)
- MIC [3]: 6.25 µg/mL (≈ 10.7 µM)
